According to ChEMBL document CHEMBL4138155, “Design, synthesis and biochemical evaluation of novel multi-target inhibitors as potential anti-Parkinson agents” (Eur J Med Chem, 2018):

Key:
[1] = target: Cholinesterase (Equus caballus) (UniProt P81908); assay: Inhibition of horse serum BuChE at 3 uM using butyrylthiocholine iodide as substrate preincubated for 15 mins followed by substrate addition measured after 10 mins by spectrophotometry based-Ellman's method
[2] = target: T1, Amine oxidase [flavin-containing] A (Homo sapiens, UniProt P21397); assay: Inhibition of recombinant human MAO-A using kynuramine as substrate after 20 mins by fluorescence assay
T1 sequence (P21397 whole entry): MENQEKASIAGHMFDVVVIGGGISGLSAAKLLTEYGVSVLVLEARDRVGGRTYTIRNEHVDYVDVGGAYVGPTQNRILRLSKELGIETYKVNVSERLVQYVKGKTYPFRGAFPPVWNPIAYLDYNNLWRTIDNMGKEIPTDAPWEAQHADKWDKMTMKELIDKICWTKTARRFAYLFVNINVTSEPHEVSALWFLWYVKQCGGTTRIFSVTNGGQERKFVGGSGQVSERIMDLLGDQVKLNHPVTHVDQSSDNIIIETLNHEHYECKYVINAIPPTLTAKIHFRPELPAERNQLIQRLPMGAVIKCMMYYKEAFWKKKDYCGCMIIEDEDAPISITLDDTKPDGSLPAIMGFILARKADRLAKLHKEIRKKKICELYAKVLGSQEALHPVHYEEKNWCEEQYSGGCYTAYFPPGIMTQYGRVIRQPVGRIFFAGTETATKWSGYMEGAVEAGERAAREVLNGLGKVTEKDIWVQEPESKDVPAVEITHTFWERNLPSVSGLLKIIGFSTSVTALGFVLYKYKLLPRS

[3] = target: T2, Amine oxidase [flavin-containing] B (Homo sapiens, UniProt P27338)
T2 sequence (P27338 whole entry): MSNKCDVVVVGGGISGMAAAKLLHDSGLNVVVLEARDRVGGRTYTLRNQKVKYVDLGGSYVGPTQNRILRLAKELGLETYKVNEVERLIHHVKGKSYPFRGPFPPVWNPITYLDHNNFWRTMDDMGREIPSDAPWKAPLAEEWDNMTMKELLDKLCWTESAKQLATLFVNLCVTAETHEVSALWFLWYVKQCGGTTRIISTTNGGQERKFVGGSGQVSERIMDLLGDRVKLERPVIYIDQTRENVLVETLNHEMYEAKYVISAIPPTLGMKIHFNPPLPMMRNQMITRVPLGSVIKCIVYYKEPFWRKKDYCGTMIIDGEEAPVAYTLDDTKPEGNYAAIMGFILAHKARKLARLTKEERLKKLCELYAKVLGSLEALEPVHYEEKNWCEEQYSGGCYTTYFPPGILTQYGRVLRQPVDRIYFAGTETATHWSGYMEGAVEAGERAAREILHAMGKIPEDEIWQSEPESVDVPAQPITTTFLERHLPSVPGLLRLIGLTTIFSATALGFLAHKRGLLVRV

[4] = target: T2, Amine oxidase [flavin-containing] B; assay: Reversible inhibition of recombinant human MAO-B assessed as residual activity at 4 times IC50 using kynuramine as substrate pre-incubated for 15 mins followed by 2 fold dilution of compound for 24 hrs and subsequent substrate addition measured after 20 mins by fluorescence assay relative to control
[5] = target: T2, Amine oxidase [flavin-containing] B; assay: Competitive inhibition of recombinant human MAO-B using kynuramine as substrate pre-incubated for 15 mins followed by 2 fold compound dilution for 24 hrs and subsequent substrate addition measured after 20 mins by Lineweaver-Burk plot analysis
Outline: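 20 min at 37 °C, NaOH stop, 4-hydroxyquinoline fluorescence read. Six Lineweaver-Burk plots; Ki from x-intercept of slope versus inhibitor concentration.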

[6] = Antioxidant activity assessed as total antioxidant capacity after 90 mins by phosphomolybdenum method; type: functional
Outline: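 Sample combined with reagent of 0.6 M sulphuric acid, 28 mM sodium phosphate and 4 mM ammonium molybdate; heated 90 min at 95 °C, absorbance at 695 nm. EC50 = concentration giving absorbance 0.5; trolox as reference.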

[7] = Antioxidant activity assessed as ferric ion reducing activity using Fe3+-TPTZ after 30 mins by FRAP assay; type: functional
Outline: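 FRAP reagent: acetate buffer (0.3 M, pH 3.6), TPTZ (10 mM) in 40 mM HCl and FeCl3 (20 mM), 10:1:1 v/v/v. Sample added, 30 min at room temperature, absorbance at 593 nm. Expressed as EC50.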

[8] = Antioxidant activity assessed as cupric ion reducing activity after 30 mins by CUPRAC assay; type: functional
Outline: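 Sample mixed with CuCl2 (10 mM), neocuproine (7.5 mM) and NH4Ac buffer (1 M, pH 7.0) stock reagents; blank lacks CuCl2. Absorbance at 450 nm after 30 min at room temperature, blank subtracted. Expressed as EC50.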

[9] = Antioxidant activity assessed as DPPH radical scavenging activity after 30 mins; type: functional
Outline: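 Sample added to 0.004% DPPH in methanol, kept 30 min in the dark at room temperature, absorbance read at 517 nm. IC50 taken as the concentration scavenging 50% of DPPH radicals; trolox as reference.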

[10] = Antioxidant activity assessed as ABTS radical scavenging activity measured after 12 to 16 hrs; type: functional
Outline: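 ABTS radical cation generated from 7 mM ABTS with 2.45 mM potassium persulphate, 12-16 h dark at room temperature, then diluted with methanol to A734 0.700 ± 0.02. Sample mixed with ABTS solution, 30 min at room temperature, absorbance read at 734 nm. IC50 = concentration scavenging 50% of radicals; trolox reference.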

[11] = target: T2, Amine oxidase [flavin-containing] B; assay: Inhibition of recombinant human MAO-B assessed as residual activity at 4 times IC50 using kynuramine as substrate pre-incubated for 15 mins substrate addition measured after 20 mins by fluorescence assay relative to control

Chain of Cholinesterase (Equus caballus) (P81908 whole entry): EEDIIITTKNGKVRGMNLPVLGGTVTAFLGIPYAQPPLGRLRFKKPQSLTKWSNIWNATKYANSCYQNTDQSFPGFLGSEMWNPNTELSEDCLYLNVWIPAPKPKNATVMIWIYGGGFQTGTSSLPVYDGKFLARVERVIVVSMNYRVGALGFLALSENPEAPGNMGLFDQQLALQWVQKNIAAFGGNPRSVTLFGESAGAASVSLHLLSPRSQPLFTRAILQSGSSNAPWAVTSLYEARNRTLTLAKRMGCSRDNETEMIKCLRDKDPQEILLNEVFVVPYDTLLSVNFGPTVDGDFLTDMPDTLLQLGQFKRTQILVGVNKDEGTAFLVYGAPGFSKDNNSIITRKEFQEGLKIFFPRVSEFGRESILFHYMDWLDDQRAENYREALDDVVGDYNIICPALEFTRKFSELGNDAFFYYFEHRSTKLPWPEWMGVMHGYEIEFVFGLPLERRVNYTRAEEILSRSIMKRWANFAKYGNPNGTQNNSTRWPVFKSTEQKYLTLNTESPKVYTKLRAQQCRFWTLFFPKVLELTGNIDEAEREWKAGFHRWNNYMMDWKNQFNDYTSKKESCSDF

Compound	inhibition [1]	IC50 [2]	IC50 [3]	Activity [4]	Ki [5]	EC50 [6]	EC50 [7]	EC50 [8]	IC50 [9]	IC50 [10]	Activity [11]
COc1ccc2c3c1O[C@H]1C[C@@H](O)C=C[C@@]31CCN(C)C2	13.6%	–	–	–	–	–	–	–	–	–	–
C/C(=N/Nc1nc(-c2cccc([N+](=O)[O-])c2)cs1)C1CC1	12.8%	2.66 µM	0.0053 µM	91%	0.0073 µM	1470 µM	470 µM	530 µM	1260 µM	1060 µM	46%
CCCCCC/C(C)=N\Nc1nc(-c2cccc([N+](=O)[O-])c2)cs1	9.54%	10.9 µM	0.626 µM	–	–	1240 µM	390 µM	530 µM	1150 µM	1110 µM	–
C/C(=N/Nc1nc(-c2cccc([N+](=O)[O-])c2)cs1)C1CCCCC1	6.22%	29.1 µM	0.0072 µM	–	–	1190 µM	670 µM	610 µM	1350 µM	1050 µM	–
O=[N+]([O-])c1cccc(-c2csc(NN=C3CCCCCCC3)n2)c1	7.64%	1.82 µM	0.01 µM	–	–	1220 µM	390 µM	440 µM	1280 µM	1090 µM	–
C/C(CC(C)C)=N/Nc1nc(-c2cccc([N+](=O)[O-])c2)cs1	8.98%	4.41 µM	0.012 µM	–	–	1130 µM	420 µM	570 µM	1350 µM	1050 µM	–
O=[N+]([O-])c1cccc(-c2csc(NN=C3CCCC3)n2)c1	12.4%	3.46 µM	0.095 µM	–	–	1340 µM	400 µM	510 µM	1180 µM	1100 µM	–
CC1CCC(=NNc2nc(-c3cccc([N+](=O)[O-])c3)cs2)CC1 (stereo not given)	4.87%	4.25 µM	0.237 µM	–	–	1130 µM	390 µM	390 µM	1180 µM	1090 µM	–
Cc1c(C)c2c(c(C)c1O)CCC(C)(C(=O)O)O2 (stereo not given) [TROLOX]	–	–	–	–	–	1130 µM	160 µM	240 µM	400 µM	660 µM	–
CCC(CC)=NNc1nc(-c2cccc([N+](=O)[O-])c2)cs1	7.45%	24.3 µM	0.053 µM	–	–	1100 µM	340 µM	460 µM	1130 µM	1040 µM	–
O=[N+]([O-])c1cccc(-c2csc(NN=C3CCCCCC3)n2)c1	7.11%	1.59 µM	0.0086 µM	–	–	1230 µM	420 µM	410 µM	1220 µM	1070 µM	–
CC/C(C)=N\Nc1nc(-c2cccc([N+](=O)[O-])c2)cs1	12.1%	20.5 µM	0.351 µM	–	–	1650 µM	420 µM	580 µM	1180 µM	1040 µM	–
C=CCC/C(C)=N\Nc1nc(-c2cccc([N+](=O)[O-])c2)cs1	6.35%	3.99 µM	0.101 µM	–	–	1150 µM	330 µM	460 µM	1210 µM	1040 µM	–
CCCC/C(C)=N\Nc1nc(-c2cccc([N+](=O)[O-])c2)cs1	11.3%	6.33 µM	0.118 µM	–	–	1460 µM	370 µM	520 µM	1180 µM	1060 µM	–
O=[N+]([O-])c1cccc(-c2csc(NN=C3CCCCC3)n2)c1	8.41%	2.56 µM	0.047 µM	–	–	1430 µM	330 µM	320 µM	1200 µM	1100 µM	–
CCC/C(C)=N\Nc1nc(-c2cccc([N+](=O)[O-])c2)cs1	5.16%	38 µM	0.055 µM	–	–	1200 µM	450 µM	550 µM	1200 µM	1040 µM	–
CCCC/C(CC)=N\Nc1nc(-c2cccc([N+](=O)[O-])c2)cs1	10%	6.03 µM	0.182 µM	–	–	1560 µM	410 µM	550 µM	1260 µM	1040 µM	–
CC(C)=NNc1nc(-c2cccc([N+](=O)[O-])c2)cs1	12.8%	1.07 µM	0.716 µM	–	–	1750 µM	340 µM	510 µM	1160 µM	1070 µM	–
CCC/C(CC)=N\Nc1nc(-c2cccc([N+](=O)[O-])c2)cs1	11%	4.86 µM	0.189 µM	–	–	1250 µM	390 µM	530 µM	1230 µM	1040 µM	–
